Bioassay records deposited in PubChem BioAssay by several laboratories.
Compounds with a hit are over-represented: about 2.9% of the library has one in this group of screens.
VIM-2 inh: blocks Pseudomonas aeruginosa VIM-2 metallo-beta-lactamase. purified VIM-2, nitrocefin hydrolysis, epi-absorbance fluorescence. inhibition, % at 5.6 µM. 290,000 compounds, 0.89% hits;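 active = inhibition above the mean of all tested compounds plus 3 SD, cutoff set per screening run, cut at about 7.5% in these data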;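 also: red hydrolysis product quenches plate fluorescence so inhibitors raise well fluorescence; 0% = enzyme with DMSO and 100% = DMSO without enzyme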
NALP3 yeast inh: inhibitors of NALP3 inflammasome in yeast; Yeast reconstituted NLRP3/ASC/caspase-1, beta-gal luminescence, 24 h; inhibition, % at 10 µM; 330,000 compounds, 0.39% hits;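 active = inhibition of 50% or more; inactive = inhibition below 50%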;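 also: plate controls were induced DMSO wells for no effect and uninduced yeast grown without galactose for full effect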
IMP-1 inhibitor: blocks Pseudomonas aeruginosa IMP-1 metallo-beta-lactamase | purified IMP-1, nitrocefin hydrolysis, epi-absorbance fluorescence | inhibition, % at 5.6 µM | 290,000 compounds, 0.45% hits | AID 1556;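 active = inhibition above the mean plus 3 SD of all compounds in the same screening run, cut at about 4.5% in these data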;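 also: 0% = IMP-1 with DMSO and 100% = DMSO wells lacking enzyme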
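System: purified IMP-1 / Input: IMP-1 dispensed at 0.2 nM / Medium: 50 mM HEPES pH 7.1, 50 µM ZnSO4, 0.05% Brij 35 / Timing: 15 min enzyme–compound preincubation, then 25 min nitrocefin reaction, 25 °C / Technique: plate fluorescence quenching by hydrolysis product, ex 480/em 530 nm / Repeats: singlicate testing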
Mot1-301 SUMO: SUMOylation pathway inhibition by Mot1-301 growth rescue | S. cerevisiae Mot1-301 growth rescue, ATP luminescence, 38.5C; percent above DMSO median, 100 means doubled | growth rescue, % at 18.8 µM | 320,000 compounds, 1% hits | AID 2716;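 active = every valid replicate shows activation above 250% relative to neutral control wells; inactive = the rest, any valid replicate at or below 250%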;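 also: OY570 slx delta 5 strain wells were the positive control but not used for scaling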
NALP1 inh: inhibitors of NALP1 inflammasome in yeast | AID 2071 | inhibition, % at 10 µM | S. cerevisiae NALP1/ASC/caspase-1 growth, X-gal OD620, 72 h | 280,000 compounds, 0.61% hits; in the data active = inhibition mostly above about 24%, no sharp cut-off; inactive = mostly below about 32%
PolyA inhibitor: yeast polyadenylation inhibition | activity score, % at 12 µM | AID 1875 | S. cerevisiae SKY197-pL101 polyadenylation reporter, beta-gal luminescence; efflux-impaired pdr1/pdr3 knockout yeast; score 100 = 6 SD above DMSO | 300,000 compounds, 0.02% hits;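 active = lowest replicate activity score at least 50, where 100 means six control SD above control mean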;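 also: yeast exposed to compound for 9 h at 30 °C; higher score means more reporter readthrough which indicates perturbed polyadenylation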
Yeast Mot1 SUMO: SUMO pathway inhibitors in yeast Mot1-301 growth. shares compounds with Mot1-301 SUMO. 2,300 tested, under 10 active. growth activity, percent, % at 42 µM. AID 493004. S. cerevisiae Mot1-301 galactose growth, ATP luminescence, 24 h; -100 = growth of slx-deleted rescue strain;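 active = Signal drops as the depositor expects, and the fitted half-maximal dose is no more than ten times the top valid tested dose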;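 also: more negative values mean stronger growth rescue toward the control strain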
* hit, by the source's call; [ ] = dose if it differs, or a comment.

Screening OCCc1c[nH]c2cc(F)ccc12 returned VIM-2 inh -1, NALP3 yeast inh 3, IMP-1 inhibitor -2, Mot1-301 SUMO 566*, NALP1 inh -17, PolyA inhibitor 9 and Yeast Mot1 SUMO 0.
`Cc1cc2c(cc1C)CSC(c1ccc3ccccc3c1O)SC2` gave VIM-2 inh -1, NALP3 yeast inh 8, IMP-1 inhibitor 1, Mot1-301 SUMO -11, NALP1 inh 8 and PolyA inhibitor -2.
For Cc1cccc(N2CC(C(=O)NCc3ccco3)CC2=O)c1C (stereo unspecified) the results were NALP3 yeast inh 13 and Mot1-301 SUMO -3.
`Cc1cc(C(F)F)n2ncc(C(=O)NCCc3ccc(Cl)cc3)c2n1` gave VIM-2 inh -2, NALP3 yeast inh 23, IMP-1 inhibitor 1, Mot1-301 SUMO 540*, NALP1 inh -18, PolyA inhibitor -17 and Yeast Mot1 SUMO 0.
Screening CCOc1ccc(C(=O)NNC2CC(=O)N(CCc3ccccc3)C2=O)cc1OC (stereo unspecified) returned VIM-2 inh -2, NALP3 yeast inh 11, IMP-1 inhibitor -3, Mot1-301 SUMO 737*, NALP1 inh 12, PolyA inhibitor 13 and Yeast Mot1 SUMO 0.
CCCCNS(=O)(=O)c1ccc2c(c1)oc(=O)n2CC(=O)OCC was read as VIM-2 inh -1, NALP3 yeast inh 10, IMP-1 inhibitor -4, Mot1-301 SUMO 540*, NALP1 inh -16, PolyA inhibitor -2 and Yeast Mot1 SUMO 0.
Cc1ccc(N2CN(CCc3ccccc3)CNC2=S)cc1 was read as VIM-2 inh -2, NALP3 yeast inh 6, IMP-1 inhibitor -1, Mot1-301 SUMO 419*, NALP1 inh 7, PolyA inhibitor -9 and Yeast Mot1 SUMO 1.
`CNC(=O)NNC(=O)c1csc(-c2ccc(C(F)(F)F)cc2Cl)n1` gave VIM-2 inh 2, NALP3 yeast inh 8, IMP-1 inhibitor 1, Mot1-301 SUMO 381*, PolyA inhibitor -6 and Yeast Mot1 SUMO 0.
Screening CC(C)CN(CCCNC(=O)CN1C(=O)COc2ccc(S(=O)(=O)N3CCCC3)cc21)CC(C)C returned VIM-2 inh -3, NALP3 yeast inh 9, IMP-1 inhibitor -3, Mot1-301 SUMO 2, NALP1 inh 24 and PolyA inhibitor -14.
Cc1ccccc1NC(=O)NC1(C(=O)NCC2CCCO2)CCCCC1 (stereo unspecified) was read as VIM-2 inh 0, NALP3 yeast inh 4, IMP-1 inhibitor -2, Mot1-301 SUMO 78, NALP1 inh 7 and PolyA inhibitor -5.
Screening CCOC(=O)C1=C(N)c2ccccc2CC1C1CCCC1 (stereo unspecified) returned VIM-2 inh -1, NALP3 yeast inh 11, IMP-1 inhibitor -1, Mot1-301 SUMO 552*, NALP1 inh 6, PolyA inhibitor -14 and Yeast Mot1 SUMO 0.
`O=C(CCC(=O)Nc1ccc(F)cc1)N/N=C/c1cccs1` gave VIM-2 inh -1, NALP3 yeast inh 15, IMP-1 inhibitor -1, Mot1-301 SUMO 545*, NALP1 inh 9, PolyA inhibitor -29 and Yeast Mot1 SUMO 1.
`CC(=O)Nc1cccc(OCC(=O)NC(C)c2ccc3ccccc3c2)c1` (stereo unspecified) gave VIM-2 inh -1, NALP3 yeast inh 9, IMP-1 inhibitor -1, Mot1-301 SUMO 228, NALP1 inh 17 and PolyA inhibitor -11.
For Fc1ccc(-c2n[nH]c(=S)n2CC2CCCO2)cc1 (stereo unspecified) the results were VIM-2 inh 7, NALP3 yeast inh 24, IMP-1 inhibitor -2, Mot1-301 SUMO 393*, NALP1 inh 2, PolyA inhibitor 3 and Yeast Mot1 SUMO 0.
COc1ccc(C(=O)Nc2ccc(S(=O)(=O)N3CCN(C)CC3)cc2)cc1 was read as NALP3 yeast inh 20, Mot1-301 SUMO 195 and PolyA inhibitor -4.
`CCOC(=O)c1ccccc1NC(=O)CSc1ccc(-c2ccccn2)nn1` gave VIM-2 inh -1, NALP3 yeast inh 3, IMP-1 inhibitor -3, Mot1-301 SUMO 783*, NALP1 inh 13, PolyA inhibitor -4 and Yeast Mot1 SUMO 0.
For COC(=O)CNC(c1ccccc1)c1cc(Br)ccc1NC(=O)CCN1CCOCC1 (stereo unspecified) the results were VIM-2 inh -3, NALP3 yeast inh 26, IMP-1 inhibitor -4, Mot1-301 SUMO 13 and PolyA inhibitor 1.
For CCOC(=O)CC(=O)CSc1nc(-c2cccnc2)cc(C)c1C#N the results were VIM-2 inh -1, NALP3 yeast inh 9, IMP-1 inhibitor -3, Mot1-301 SUMO -22, NALP1 inh 21 and PolyA inhibitor -17.
`O=C1C=C(c2ccccc2C(F)(F)F)C[C@@H](c2ccc3c(c2)OCO3)C1` gave NALP3 yeast inh 16 and Mot1-301 SUMO -21.
`O=S(=O)(Nc1ccc(Cl)cn1)c1ccc(F)cc1` gave VIM-2 inh 0, NALP3 yeast inh 20, IMP-1 inhibitor 0, Mot1-301 SUMO -3, NALP1 inh -12 and PolyA inhibitor 1.
For COc1ccc(NC(=O)CN(C)C(=O)c2cc(C)on2)cc1 the results were NALP3 yeast inh 3, Mot1-301 SUMO 678*, PolyA inhibitor 7 and Yeast Mot1 SUMO 0.
CC(=O)c1ccc(NC(=O)CCNC(=O)c2ccccc2Cl)cc1 was read as VIM-2 inh -3, NALP3 yeast inh 10, IMP-1 inhibitor -3, Mot1-301 SUMO 12, NALP1 inh 23 and PolyA inhibitor -11.
`Cc1ccc(C(C(=O)Nc2ccc3c(c2)OCO3)N(C)C(=O)Cc2c[nH]c3ccccc23)cc1` (stereo unspecified) gave VIM-2 inh -1, NALP3 yeast inh 11, IMP-1 inhibitor -4, Mot1-301 SUMO 756*, NALP1 inh 26, PolyA inhibitor 9 and Yeast Mot1 SUMO 0.
`O=C1CN(C(=O)COC(=O)c2cccc(S(=O)(=O)NCc3ccccc3)c2)c2ccccc2N1` gave VIM-2 inh -4, NALP3 yeast inh 17, IMP-1 inhibitor -4, Mot1-301 SUMO 554*, NALP1 inh -10, PolyA inhibitor 1 and Yeast Mot1 SUMO 1.
For O=C1CN(C(=O)c2c(F)cccc2F)C(c2ccc(F)cc2)c2cc(F)ccc2N1 (stereo unspecified) the results were VIM-2 inh 3, NALP3 yeast inh 5, IMP-1 inhibitor -2, Mot1-301 SUMO 677*, NALP1 inh 12, PolyA inhibitor 2 and Yeast Mot1 SUMO -1.
CCSc1nc2ccccc2c(=O)n1C1CCOC(C)(C)C1 (stereo unspecified) was read as VIM-2 inh -3, NALP3 yeast inh 17, IMP-1 inhibitor -1, Mot1-301 SUMO 545*, NALP1 inh -4, PolyA inhibitor -11 and Yeast Mot1 SUMO 0.
